Source: PubChem (several laboratories)
In the library only some 12% were active in any assay of this set; here they are far more common.
WT yeast gro inh – growth inhibition of WT strain, primary screen, mitochondrial fusion inhibitor project, WT and mutant strains, chemical genetic; mitochondrial fusion phenotypic screen; inhibition, % at 10 µM; 190,000 tested, 2.1% active; AID 1362, 2008; in the data active = inhibition above about 58%; tested in S. cerevisiae
L major viab – Leishmania major promastigote growth inhibition, primary screen | Leishmania major promastigotes, resazurin fluorescence viability | inhibition, % at 10 µM | 200,000 tested, 9% active | AID 1063, 2008; in the data active = inhibition above about 50%;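 also: promastigotes grown with compound for 44 hours at 28 °C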
ABCB1 inh – ABCB1 efflux pump inhibitors, primary screen, cell-based, multiplex, flow cytometry, ABCG2 counter-screen | ATP-dependent translocase ABCB1 (Homo sapiens), P08183 | CCRF-Adr cells, JC-1 efflux | inhibition, % at 6.6 µM | 190,000 tested, 0.067% active | AID 1326, 2008; in the data active = inhibition above about 40%;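 also: 0% = vehicle and 100% = reference inhibitor; higher value means more JC-1 retained so stronger ABCB1 efflux block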
Target sequence (P08183 whole entry, looked up): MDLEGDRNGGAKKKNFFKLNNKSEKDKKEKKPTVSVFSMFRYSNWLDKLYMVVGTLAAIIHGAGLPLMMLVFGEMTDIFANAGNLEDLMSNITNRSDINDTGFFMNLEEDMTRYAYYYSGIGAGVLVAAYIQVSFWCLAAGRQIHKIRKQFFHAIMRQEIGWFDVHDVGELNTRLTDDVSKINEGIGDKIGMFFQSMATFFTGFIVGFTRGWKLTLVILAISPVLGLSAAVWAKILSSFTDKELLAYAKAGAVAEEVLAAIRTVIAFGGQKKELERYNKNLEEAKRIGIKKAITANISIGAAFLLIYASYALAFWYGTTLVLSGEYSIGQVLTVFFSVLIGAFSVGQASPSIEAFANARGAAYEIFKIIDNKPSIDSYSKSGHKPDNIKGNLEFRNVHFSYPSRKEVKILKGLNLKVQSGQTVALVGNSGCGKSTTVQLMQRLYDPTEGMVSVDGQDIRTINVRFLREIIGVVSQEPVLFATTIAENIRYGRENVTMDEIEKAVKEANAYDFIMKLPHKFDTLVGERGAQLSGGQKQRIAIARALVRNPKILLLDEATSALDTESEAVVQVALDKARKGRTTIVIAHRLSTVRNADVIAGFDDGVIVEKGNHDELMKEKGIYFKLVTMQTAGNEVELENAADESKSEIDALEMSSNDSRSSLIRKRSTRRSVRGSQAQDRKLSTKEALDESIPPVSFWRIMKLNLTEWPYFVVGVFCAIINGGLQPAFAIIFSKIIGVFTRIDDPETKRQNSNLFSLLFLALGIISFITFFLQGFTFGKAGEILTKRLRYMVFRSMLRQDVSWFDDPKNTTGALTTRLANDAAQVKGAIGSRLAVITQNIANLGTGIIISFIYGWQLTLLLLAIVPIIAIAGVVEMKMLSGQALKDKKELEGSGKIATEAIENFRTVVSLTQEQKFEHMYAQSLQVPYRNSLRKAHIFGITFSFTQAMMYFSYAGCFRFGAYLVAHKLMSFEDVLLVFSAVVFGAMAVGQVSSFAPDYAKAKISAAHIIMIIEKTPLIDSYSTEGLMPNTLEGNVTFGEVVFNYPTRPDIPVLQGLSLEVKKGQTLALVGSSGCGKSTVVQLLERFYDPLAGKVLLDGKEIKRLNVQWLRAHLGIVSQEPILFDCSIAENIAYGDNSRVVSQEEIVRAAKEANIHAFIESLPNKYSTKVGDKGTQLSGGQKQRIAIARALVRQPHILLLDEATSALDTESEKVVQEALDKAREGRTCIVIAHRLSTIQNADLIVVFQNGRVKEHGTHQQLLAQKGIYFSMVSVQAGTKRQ
RAM inhibit – inhibitors of the yeast RAM network, primary screen, dse1pr::URA3 reporter, 5-FOA selection; inhibition, % at 50 µM; 190,000 tested, 1.8% active; S. cerevisiae dse1pr::URA3 reporter, 5-FOA growth OD615, 2 d; analog-sensitive cbk1-as2 kinase mutant strain; AID 868, 2007;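 active = inhibition above a set limit, 3 SD over mean compound inhibition, cut at about 8.4% in these data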;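 also: 0% = DMSO-only wells with no growth and 100% = 10 µM 1-NA-PP1 full growth; inhibition rescues growth on 5-FOA so higher OD means more RAM inhibition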
ABCG2 inh – ABCG2 efflux pump inhibitors, primary screen, multiplex with ABCB1, IgMXP3 cells, flow cytometry. Broad substrate specificity ATP-binding cassette transporter ABCG2 (Homo sapiens), Q9UNQ0. JC-1 efflux. 190,000 tested, 0.1% active. AID 1325, 2008. inhibition, % at 6.6 µM;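 active = inhibition above 80%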;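 also: 0% = DMSO and 100% = nicardipine control wells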
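Test system: IgMXP3 (ABCG2) plus far-red-tagged CCRF-Adr (ABCB1) cells. Reagent: JC-1 dye as substrate. Timing: 10 min exposure at 25 °C with rotation, no wash. Measured by: flow cytometric JC-1 green MFI at 530 nm. Read-out: percent efflux inhibition, scaled nicardipine 100% to DMSO 0%. Control set: nicardipine and DMSO wells.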
Active calls of the source: *; · = no result given.

SMILES	WT yeast gro inh	L major viab	ABCB1 inh	RAM inhibit	ABCG2 inh
O=C1CN(C(=O)c2ccc(Br)o2)C(c2ccc(F)cc2)c2cc(F)ccc2N1 (configuration not stated)	-7	95*	1	1	13
O=C1/C(=C\c2cccnc2)CCc2ccccc21	-5	100*	2	1	52
COc1ccc(-c2sc(NC(=O)c3ccc(C)cc3)nc2-c2ccc([N+](=O)[O-])cc2)cc1	3	0	0	4	2
CC1c2ccccc2SC(CCCN(C)C)c2ccccc21 (configuration not stated)	11	100*	-1	2	-2
COc1cccc(-c2cc(C(=O)Nc3cccc(O)c3)no2)c1	13	1	0	9.2*	1
CC(C)(C)c1cc(N)n2nc(C(C)(C)C)cc2n1	15	66*	1	2	10
CCN=c1sc2ccccc2n1CC(O)COc1ccccc1 (configuration not stated)	12	100*	0	-1	0
CCN(Cc1ccncc1)C(=S)Nc1c(C)cccc1C	0	-7	0	1	4
O=C(c1cccc(F)c1)N1CCC(N2CCOCC2)CC1	-7	62*	0	1	1
Cc1cc(C)cc(-n2c(SCC(=O)Nc3cccc(S(=O)(=O)NC4=NCCCCC4)c3)nc3ccccc3c2=O)c1	-11	-3	5	5	13
CCCn1c(C)cc(C(=O)COc2ccc(S(=O)(=O)N(CC)CC)cc2[N+](=O)[O-])c1C	-30	84*	5	8.4*	24
O=C(NNc1c(Cl)cc(Cl)cc1Cl)c1cccc([N+](=O)[O-])c1	86	79*	1	1	4
Cc1ccc(Cn2c(C(=O)NCCCN3CCOCC3)cc3sccc32)cc1	2	87*	1	2	3
COC(=O)c1ccc(NC(=O)NC2CCCCC2)cc1	-2	52*	0	4	5
O=C(NCc1ccccn1)c1cc(-c2ccccc2Cl)nc2ccccc12	-19	87*	·	-1	9
Cc1noc(C)c1COC(=O)CCN1c2ccccc2Sc2ccccc21	39	-2	1	10*	5
CCN(CCn1cccn1)Cc1c(C(=O)N2C[C@@H](C)O[C@@H](C)C2)nc2ccc(Cl)cn12	-8	-8	0	1	0
Cc1cc(C)c(C(=O)/C=C/c2ccc(C(C)C)cc2)c(=O)[nH]1	-26	84*	0	1	7
CN1C[C@@H]2C[C@@H](c3cccn3-c3nccs3)N3CCC[C@@]23C1=O	8	0	0	3	0
c1ccc(Cn2nnnc2C(c2ccncc2)N2CCOCC2)cc1 (configuration not stated)	-1	-6	1	2	8
COc1ccc(-n2c(=O)c3c4c(sc3n(Cc3cccc(F)c3)c2=O)CN(C(C)=O)CC4)c(OC)c1	-10	1	11	1	11
O=C(CCc1nc2ccccc2c(=O)[nH]1)OCc1ccc(-c2ccccc2)cc1	-6	93*	0	2	0
CC(C)NC(=O)COC(=O)C1CSC2(c3ccc(Br)cc3)CCC(=O)N12 (configuration not stated)	17	-8	0	0	0
C=C(C)C1Cc2nc(N)nc(C)c2C1 (configuration not stated)	17	-4	1	0	0
O=C(NCc1ccccc1)C1=C[C@H](c2csc3ccccc23)C[C@H](OCCCCO)O1	9	28	3	11*	9
SMILES	WT yeast gro inh	L major viab	ABCB1 inh	RAM inhibit	ABCG2 inh
CCOCCOC(=O)c1ccc(-n2cncn2)nc1	0	-3	0	2	1
Nc1nc2nccc(-c3cccnc3)n2n1	-6	-5	0	1	2
O=C(c1cc(S(=O)(=O)N2CCC3(CC2)OCCO3)ccc1F)N1CCCCC1	2	-6	1	2	0
Cc1cc(C)c(NC(=S)NCC2CCN(C(C)c3ccccc3)C2)c(C)c1 (configuration not stated)	26	29	2	2	6
CNC(=S)N1CCN(c2ccc([N+](=O)[O-])cc2)CC1	67*	-4	0	0	2
O=S(=O)(c1cccc(F)c1)N1CCN(Cc2ccc3c(c2)OCO3)CC1	12	74*	0	1	2
Cc1cc(N2CCN(C)CC2)nc2ccc(NC(=O)CCC(=O)NCCC3=CCCCC3)cc12	·	100*	·	·	·
Cc1cccc(C)c1N(CC(=O)Nc1cccc(N(C)S(C)(=O)=O)c1)S(C)(=O)=O	14	98*	0	2	0
Cc1ccc(NC(=O)COC(=O)/C=C/c2cccs2)c(C)c1	6	42	0	4	11
O=C(Nc1ccc2c(c1)OCCO2)c1cc2sccc2n1Cc1ccc(F)cc1	38	97*	1	6	31
O=c1c(Cl)c(Cl)cnn1-c1ccccc1	3	90*	0	3	0
Cc1ccc(-c2nc3cccnc3o2)cc1NC(=O)COc1ccc(C(C)(C)C)cc1	54	3	1	4	7
O=C(Cc1ccc2c(c1)OCCO2)N1CCN(c2ccccc2)CC1	-5	19	0	1	1
COc1ccc(C2=CC(c3ccc(OC)c(OC)c3)NC(=S)N2)cc1 (configuration not stated)	-2	-3	0	1	3
Cc1ccc(C(=O)Nc2ccc3cn[nH]c3c2)cc1S(=O)(=O)N1CCOCC1	-2	-8	-1	1	-2
O=C(Nc1cnn(Cc2ccc(F)cc2)c1)C(c1ccccc1)c1ccccc1	20	51*	1	2	6
Cn1c(Sc2ccc([N+](=O)[O-])cc2C(F)(F)F)nnc1-c1ccccc1	1	62*	1	1	3
Cc1cc(N2CCCCC2)n2nc(C)c(-c3ccccc3)c2n1	5	8	1	2	12
O=C(CCNC(=O)c1ccccc1Cl)Nc1ccc2c(c1)OCO2	4	-2	0	0	1
O=C(/C=C/c1ccccc1)NC(NC(=S)Nc1cc(Cl)ccc1Cl)C(Cl)(Cl)Cl (configuration not stated)	-1	99*	0	1	21
COc1cccc(-c2nc(NCC3CCCO3)c3ccccc3n2)c1O (configuration not stated)	1	35	1	-1	4
Cc1ccc(S(=O)(=O)c2ccc(Cl)cc2)cc1S(=O)(=O)NC(C)C(=O)O (configuration not stated)	-6	52*	0	-1	-4
CC(C)(C)C(=O)NCCN1C(=O)S/C(=C\c2ccc([N+](=O)[O-])cc2)C1=O	-25	57*	1	-1	15
COc1ccc(OC)c2sc(NC(=O)c3ccc(S(=O)(=O)N4CCOCC4)cc3)nc12	1	1	0	5	1
